Measured values reported in ChEMBL document CHEMBL5356993, “Novel pyrazolo[3,4-d]pyrimidine derivatives: design, synthesis, anticancer evaluation, VEGFR-2 inhibition, and antiangiogenic activity” (RSC Med Chem, 2023).

Tests used:
Type in all cases: functional
Details in all cases: read-out: GI
SF-268 = test: Antiproliferative activity against human SF-268 cells assessed as cell growth inhibition at 10 uM incubated for 48 hrs by SRB assay relative to control
SN12C = test: Antiproliferative activity against human SN12C cells assessed as cell growth inhibition at 10 uM incubated for 48 hrs by SRB assay relative to control
DU-145 = test: Antiproliferative activity against human DU-145 cells assessed as cell growth inhibition at 10 uM incubated for 48 hrs by SRB assay relative to control
HCT-15 = test: Antiproliferative activity against human HCT-15 cells assessed as cell growth inhibition at 10 uM incubated for 48 hrs by SRB assay relative to control
NCI-H460 = test: Antiproliferative activity against human NCI-H460 cells assessed as cell growth inhibition at 10 uM incubated for 48 hrs by SRB assay relative to control
SK-MEL-2 = test: Antiproliferative activity against human SK-MEL-2 cells assessed as cell growth inhibition at 10 uM incubated for 48 hrs by SRB assay relative to control
Procedure, shortened: (§1)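 Cells plated in 96-well plates at […] cells/well and preincubated 24 h at 37 °C, 5% CO2. Time-zero plates were TCA-fixed. Compound was diluted in medium with 50 µg/mL gentamicin and cells exposed for 48 h. Adherent cells fixed with 10% final TCA; suspension cells with 16% final TCA. Plates stained with 0.4% SRB in 1% acetic acid, dye solubilized in 10 mM Trizma, absorbance read at 515 nm. Percent growth calculated against time-zero and control.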

NCI/ADR-RES = test: Antiproliferative activity against human NCI-ADR-RES cells assessed as cell growth inhibition at 10 uM incubated for 48 hrs by SRB assay relative to control
OVCAR-3 = test: Antiproliferative activity against human OVCAR-3 cells assessed as cell growth inhibition at 10 uM incubated for 48 hrs by SRB assay relative to control; procedure, shortened: as §1
RXF 393 = test: Antiproliferative activity against human RXF 393 cells assessed as cell growth inhibition at 10 uM incubated for 48 hrs by SRB assay relative to control; procedure, shortened: as §1
BT-549 = test: Antiproliferative activity against human BT-549 cells assessed as cell growth inhibition at 10 uM incubated for 48 hrs by SRB assay relative to control
TK-10 = test: Antiproliferative activity against human TK-10 cells assessed as cell growth inhibition at 10 uM incubated for 48 hrs by SRB assay relative to control
Procedure, shortened: (§2)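 Cells pre-incubated 24 h at 37°C, 5% CO2, then exposed to compound (DMSO stock diluted in medium with 50 µg/mL gentamicin) for 48 h. Adherent cells fixed with cold TCA (final 10%, 60 min, 4°C); suspension cells fixed with 16% TCA final. Stained with 0.4% SRB in 1% acetic acid for 10 min, dye solubilized in 10 mM Trizma base, absorbance read at 515 nm. Growth calculated against time-zero and untreated control plates.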

HOP-62 = test: Antiproliferative activity against human HOP-62 cells assessed as cell growth inhibition at 10 uM incubated for 48 hrs by SRB assay relative to control
A498 = test: Antiproliferative activity against human A498 cells assessed as cell growth inhibition at 10 uM incubated for 48 hrs by SRB assay relative to control; procedure, shortened: as §1
SF-295 = test: Antiproliferative activity against human SF-295 cells assessed as cell growth inhibition at 10 uM incubated for 48 hrs by SRB assay relative to control; procedure, shortened: as §1
MDA-MB-435 = test: Antiproliferative activity against human MDA-MB-435 cells assessed as cell growth inhibition at 10 uM incubated for 48 hrs by SRB assay relative to control
CCRF-CEM = test: Antiproliferative activity against human CCRF-CEM cells assessed as cell growth inhibition at 10 uM incubated for 48 hrs by SRB assay relative to control; procedure, shortened: as §1
786-0 = test: Antiproliferative activity against human 786-0 cells assessed as cell growth inhibition at 10 uM incubated for 48 hrs by SRB assay relative to control
SNB-75 = test: Antiproliferative activity against human SNB-75 cells assessed as cell growth inhibition at 10 uM incubated for 48 hrs by SRB assay relative to control; procedure, shortened: as §2
PC-3 = test: Antiproliferative activity against human PC-3 cells assessed as cell growth inhibition at 10 uM incubated for 48 hrs by SRB assay relative to control
NCI-H522 = test: Antiproliferative activity against human NCI-H522 cells assessed as cell growth inhibition at 10 uM incubated for 48 hrs by SRB assay relative to control; procedure, shortened: as §1
LOX IMVI = test: Antiproliferative activity against human LOX IMVI cells assessed as cell growth inhibition at 10 uM incubated for 48 hrs by SRB assay relative to control
CAKI-1 = test: Antiproliferative activity against human CAKI-1 cells assessed as cell growth inhibition at 10 uM incubated for 48 hrs by SRB assay relative to control
Hs-578T = test: Antiproliferative activity against human Hs-578T cells assessed as cell growth inhibition at 10 uM incubated for 48 hrs by SRB assay relative to control; procedure, shortened: as §1
HT-29 = test: Antiproliferative activity against human HT-29 cells assessed as cell growth inhibition at 10 uM incubated for 48 hrs by SRB assay relative to control; procedure, shortened: as §1
M14 = test: Antiproliferative activity against human M14 cells assessed as cell growth inhibition at 10 uM incubated for 48 hrs by SRB assay relative to control; procedure, shortened: as §1
HOP-92 = test: Antiproliferative activity against human HOP-92 cells assessed as cell growth inhibition at 10 uM incubated for 48 hrs by SRB assay relative to control; procedure, shortened: as §1
NCI-H322M = test: Antiproliferative activity against human NCI-H322M cells assessed as cell growth inhibition at 10 uM incubated for 48 hrs by SRB assay relative to control
UACC-257 = test: Antiproliferative activity against human UACC-257 cells assessed as cell growth inhibition at 10 uM incubated for 48 hrs by SRB assay relative to control; procedure, shortened: as §2
SF-539 = test: Antiproliferative activity against human SF-539 cells assessed as cell growth inhibition at 10 uM incubated for 48 hrs by SRB assay relative to control; procedure, shortened: as §1
HCC 2998 = test: Antiproliferative activity against human HCC 2998 cells assessed as cell growth inhibition at 10 uM incubated for 48 hrs by SRB assay relative to control
MCF7 = test: Antiproliferative activity against human MCF7 cells assessed as cell growth inhibition at 10 uM incubated for 48 hrs by SRB assay relative to control
RPMI-8226 = test: Antiproliferative activity against human RPMI-8226 cells assessed as cell growth inhibition at 10 uM incubated for 48 hrs by SRB assay relative to control
NCI-H226 = test: Antiproliferative activity against human NCI-H226 cells assessed as cell growth inhibition at 10 uM incubated for 48 hrs by SRB assay relative to control; procedure, shortened: as §1
OVCAR-5 = test: Antiproliferative activity against human OVCAR-5 cells assessed as cell growth inhibition at 10 uM incubated for 48 hrs by SRB assay relative to control; procedure, shortened: as §1

SMILES	inhibition of growth at 10 µM (SF-268) [%]	inhibition of growth at 10 µM (SN12C) [%]	inhibition of growth at 10 µM (DU-145) [%]	inhibition of growth at 10 µM (HCT-15) [%]	inhibition of growth at 10 µM (NCI-H460) [%]	inhibition of growth at 10 µM (SK-MEL-2) [%]	inhibition of growth at 10 µM (NCI/ADR-RES) [%]	inhibition of growth at 10 µM (OVCAR-3) [%]	inhibition of growth at 10 µM (RXF 393) [%]	inhibition of growth at 10 µM (BT-549) [%]	inhibition of growth at 10 µM (TK-10) [%]	inhibition of growth at 10 µM (HOP-62) [%]	inhibition of growth at 10 µM (A498) [%]	inhibition of growth at 10 µM (SF-295) [%]	inhibition of growth at 10 µM (MDA-MB-435) [%]	inhibition of growth at 10 µM (CCRF-CEM) [%]	inhibition of growth at 10 µM (786-0) [%]	inhibition of growth at 10 µM (SNB-75) [%]	inhibition of growth at 10 µM (PC-3) [%]	inhibition of growth at 10 µM (NCI-H522) [%]	also measured
Cc1nc2c(cnn2-c2ccccc2)c(=O)n1-c1ccc(N2C(=O)c3ccccc3C2=O)cc1	< 15	< 15	< 15	< 15	< 15	< 15	< 15	< 15	< 15	< 15	< 15	< 15	< 15	< 15	< 15	< 15	< 15	< 15	< 15	< 15	inhibition of growth at 10 µM (LOX IMVI): < 15%; inhibition of growth at 10 µM (CAKI-1): < 15%; inhibition of growth at 10 µM (Hs-578T): < 15%; inhibition of growth at 10 µM (HT-29): < 15%; inhibition of growth at 10 µM (M14): < 15%; inhibition of growth at 10 µM (HOP-92): < 15%; inhibition of growth at 10 µM (NCI-H322M): < 15%; inhibition of growth at 10 µM (UACC-257): < 15%; inhibition of growth at 10 µM (SF-539): < 15%; inhibition of growth at 10 µM (HCC 2998): < 15%; inhibition of growth at 10 µM (MCF7): < 15%; inhibition of growth at 10 µM (RPMI-8226): < 15%; inhibition of growth at 10 µM (NCI-H226): < 15%; inhibition of growth at 10 µM (OVCAR-5): < 15%
Cc1nc2c(cnn2-c2ccccc2)c(=O)n1-c1ccc(N2C(=O)C=CC2=O)cc1	< 15	< 15	< 15	< 15	< 15	< 15	< 15	< 15	< 15	< 15	< 15	< 15	< 15	< 15	< 15	32.2	< 15	< 15	< 15	< 15	inhibition of growth at 10 µM (LOX IMVI): < 15%; inhibition of growth at 10 µM (CAKI-1): < 15%; inhibition of growth at 10 µM (Hs-578T): < 15%; inhibition of growth at 10 µM (HT-29): < 15%; inhibition of growth at 10 µM (M14): < 15%; inhibition of growth at 10 µM (HOP-92): < 15%; inhibition of growth at 10 µM (NCI-H322M): < 15%; inhibition of growth at 10 µM (UACC-257): < 15%; inhibition of growth at 10 µM (SF-539): < 15%; inhibition of growth at 10 µM (HCC 2998): < 15%; inhibition of growth at 10 µM (MCF7): < 15%; inhibition of growth at 10 µM (RPMI-8226): < 15%; inhibition of growth at 10 µM (NCI-H226): < 15%; inhibition of growth at 10 µM (OVCAR-5): < 15%
